# Screening data (PubChem)
# NPY-Y1 PAM-ag: potentiates or activates human NPY-Y1 receptor; P25929; NPY-Y1 expressing cells, potentiator/agonist activation; activation, % at 3.6 µM; hit rate 0.37% among 220,000; in the data active = activation above about 33%, passing the limit was not always enough;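 also: cells stimulated with NPY at EC10 then isoproterenol at EC100; 0% = low agonist plus stimulus and 100% = saturating agonist plus stimulus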
# WT yeast gro inh: growth inhibition of WT yeast, mitochondrial fusion screen | mitochondrial fusion phenotypic screen, WT strain | hit rate 2.1% among 190,000 | inhibition, % at 10 µM; in the data active = inhibition above about 58%; tested in S. cerevisiae
# NPY-Y1 antag: antagonists of human neuropeptide Y receptor Y1. P25929. HEK293-CNG Y1 cells, membrane potential fluorescence; NPY at EC95, then isoproterenol. inhibition, % at 3.6 µM. hit rate 1% among 200,000. AID 1040;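 active = inhibition above the campaign mean inhibition of all tested compounds plus 3 SD, cut at about 20% in these data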;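 also: 0% = DMSO wells given NPY plus isoproterenol and 100% = isoproterenol alone without NPY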
#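 Assay system: HEK293 cells with Y1 receptor plus CNG channel | Probe or stimulus: NPY (25 nM), isoproterenol (1 µM), Ro 20-1724 (25 µM) | Timing: Compound incubation 1 h at room temperature, readout 45 min post-stimulation | Measured by: Membrane-potential fluorescent dye readout | Benchmarks: High control isoproterenol alone, low control NPY with isoproterenol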
# NPY Y2 blocker: NPY-Y2 (human) receptor antagonism | P49146 | NPY-Y2 expressing cells, antagonist mode | inhibition, % at 2.7 µM | hit rate 0.99% among 140,000 | AID 793; in the data active = inhibition above about 17%;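 also: 0% = vehicle with agonist challenge and 100% = reference antagonist with challenge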
# Target sequence (P49146 whole entry, looked up): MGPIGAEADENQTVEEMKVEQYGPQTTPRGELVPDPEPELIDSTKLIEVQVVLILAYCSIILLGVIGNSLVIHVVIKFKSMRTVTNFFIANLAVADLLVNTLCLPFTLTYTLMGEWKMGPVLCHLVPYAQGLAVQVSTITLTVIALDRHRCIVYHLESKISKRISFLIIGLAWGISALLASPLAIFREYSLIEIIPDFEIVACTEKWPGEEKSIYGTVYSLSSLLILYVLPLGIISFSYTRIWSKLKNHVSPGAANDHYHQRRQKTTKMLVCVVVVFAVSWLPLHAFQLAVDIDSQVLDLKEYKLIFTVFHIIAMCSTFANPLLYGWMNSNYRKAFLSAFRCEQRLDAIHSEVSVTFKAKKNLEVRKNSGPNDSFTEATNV
# NPY-Y2 PAM-ag: potentiators or agonists of human neuropeptide Y receptor Y2; P49146; cells expressing NPY-Y2, potentiator/agonist read-out; activation, % at 3.6 µM; hit rate 0.45% among 220,000; in the data active = activation above about 27%;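 also: cells stimulated with NPY near EC25 plus isoproterenol at EC100; 0% = vehicle plus submaximal agonist and 100% = vehicle plus saturating agonist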
# RAM network inh: blocks the yeast RAM network. S. cerevisiae dse1pr::URA3 reporter, 5-FOA growth OD615, 2 d; analog-sensitive cbk1-as2 kinase mutant strain. inhibition, % at 50 µM. hit rate 1.8% among 190,000;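 active = inhibition above a set limit, 3 SD over mean compound inhibition, cut at about 8.4% in these data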;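 also: 0% = DMSO-only wells with no growth and 100% = 10 µM 1-NA-PP1 full growth; inhibition rescues growth on 5-FOA so higher OD means more RAM inhibition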
# * = called active by the depositor; x = no result shown. In the library only some 4.9% were active in any assay of this set; here they are far more common.
SMILES,NPY-Y1 PAM-ag,WT yeast gro inh,NPY-Y1 antag,NPY Y2 blocker,NPY-Y2 PAM-ag,RAM network inh
COc1ccc(Br)cc1CN(C)CC(=O)NCCc1ccccc1,-1.1,0.5,6.7,x,-15.6,0.7
CCOC(=O)Cc1csc(NC(=S)NC(=O)c2ccccc2)n1,-27.2,22.8,6.7,3.4,-13.7,3.0
COc1ccc(S(=O)(=O)Nc2cccc(Cl)c2)cc1OC,68.2*,12.3,-15.0,-0.2,58.2*,1.4
CCOC(=O)c1c(-c2cccs2)csc1N,-2.9,25.6,-0.2,x,-8.0,0.2
Cc1cccc(C)c1NC(=O)c1sccc1SCc1cccc(C(F)(F)F)c1,-2.3,x,13.1,6.2,-22.8,11.0*
CCn1c(=O)cc(OCC(=O)N(C)c2ccccc2F)c2ccccc21,-2.9,10.0,0.1,2.7,10.7,4.7
CCc1nc2ccccc2c(C(=O)NCc2ccccc2)c1C,-16.4,18.9,-0.8,x,-15.5,0.4
Cc1ccc(SCC(=O)NCCC2=CCCCC2)cc1,-29.6,1.3,5.0,6.5,-6.6,2.3
COc1ccccc1NC(=S)Nc1cccc2cnccc12,65.6*,9.7,-14.0,-3.0,88.7*,1.1
COC(=O)C1C(=O)CC(C)(O)C(C(=O)OC)C1/C=C/c1ccccc1 (configuration not stated),1.6,-20.9,-1.0,1.7,-13.7,4.2
CC(/C=C1\N=C(SCc2ccccc2Cl)SC1=O)=C\c1ccccc1,3.4,x,1.8,1.1,3.4,10.3*
CC(NC(=O)CN(c1cccc(C(F)(F)F)c1)S(=O)(=O)c1ccc(Cl)c([N+](=O)[O-])c1)c1ccccc1 (configuration not stated),74.5*,7.4,-8.9,-1.5,50.3*,1.9
CCS(=O)(=O)N1Cc2ccccc2CC1C(=O)Nc1nc2ccc(C)cc2s1 (configuration not stated),46.2*,42.8,-8.9,-4.4,30.8*,-0.3
CCOC(=O)C1CCCN(Cc2ccc3c(c2)OCO3)C1 (configuration not stated),-7.5,-3.1,5.2,0.8,21.3,0.2
Cc1ccc(Nc2cc(C)nn2-c2nc(C)cc(C)n2)cc1,-11.2,75.0*,2.8,7.0,-11.5,0.0
Cc1ccc(C(=O)Nc2ccccc2C(=O)NCc2ccccc2)cc1,0.3,48.8,1.9,8.2,-9.8,8.6*
COc1cccc(CNC(=O)CCC2CCCN(c3cc(C)nc(N(C)C)n3)C2)c1 (configuration not stated),-12.8,2.2,6.3,x,-9.0,3.5
COc1cc(CNCCO)cc(Br)c1OCc1ccccc1Cl,-9.5,78.6*,-1.9,3.2,-2.8,-1.1
Cc1ccc(Sc2nc3c(c(=O)[nH]c(=O)n3C)n2CCc2ccccc2)cc1,12.1,-3.1,6.7,3.2,-10.3,3.4
Cc1ccc(NC2CC(=O)N(c3ccc(C)cc3)C2=O)cc1 (configuration not stated),-2.4,-9.4,3.0,2.9,5.5,1.6
CCCC1(C)Nc2ccccc2-c2nc3ccccc3n21 (configuration not stated),-0.5,8.0,-0.6,1.9,3.4,0.3
COc1ccc(OCc2cccc(C(=O)O)c2)cc1,x,4.1,x,x,x,0.0
CCOC(=O)CSc1nc2c(sc(=S)n2Cc2ccco2)c(=O)n1-c1ccc(F)cc1,-2.2,9.1,20.8*,19.4*,-14.0,7.2
CN(C)c1ccc(/C=N/NC(=O)c2cccc(C(=O)N/N=C/c3ccc(N(C)C)cc3)n2)cc1,0.3,1.6,-1.5,x,-8.1,9.9*
CC(C)OC(=O)C(=O)NNc1ccccc1,9.1,72.2*,0.8,0.7,-2.1,0.5
SMILES,NPY-Y1 PAM-ag,WT yeast gro inh,NPY-Y1 antag,NPY Y2 blocker,NPY-Y2 PAM-ag,RAM network inh
CCCCCCCCn1c(N2CCN(c3cccc(Cl)c3)CC2)nc2c1c(=O)[nH]c(=O)n2C,-10.6,-12.1,-2.7,3.0,5.3,9.1*
O=S(=O)(c1ccc(-c2nnc(SCc3ccccc3)o2)cc1)N1CCCC1,10.1,11.5,-8.3,-1.6,14.1,9.3*
Cc1ccc(O)c(N=Nc2ccc(S(=O)(=O)N3CCOCC3)cc2)c1,22.6,-6.3,-5.8,x,8.3,1.5
Cc1nc(C(=O)N2CCc3c([nH]c4ccccc34)C2c2ccccn2)cs1 (configuration not stated),12.1,-14.2,-5.3,x,11.2,0.4
Cc1ccc(N(CC(=O)NCCc2ccc(F)cc2)S(=O)(=O)c2ccc(Cl)c([N+](=O)[O-])c2)c(C)c1,67.8*,17.9,-8.1,-4.6,38.8*,8.1
Cc1cc(C)cc(NC(=O)CSc2nnc(-c3ccc(S(=O)(=O)N4CCCC4)cc3)o2)c1,-8.4,9.2,10.8,-1.7,-30.4,-0.7
CCOC(=O)N1CCC(NS(=O)(=O)c2cc3c(cc2Cl)NC(=O)CO3)CC1,-7.0,7.3,1.0,1.0,-17.7,1.1
CC1=NN(/C(=N\c2nnc(C)s2)Nc2ccc(C(C)(C)C)cc2)[C@H](c2ccc(C)cc2)S1,-20.2,79.8*,6.0,12.4,-22.1,0.9
CC(C)(C)NCC(O)COc1ccccc1C(=O)CCc1ccccc1 (configuration not stated),102.5*,0.4,-15.8,10.0,101.7*,-0.8
CCCCN=C(NNc1ccc(Br)cc1)C(=O)OCC,1.6,64.4*,3.8,-3.0,-6.9,-1.0
COC(=O)c1ccc(-c2ccco2)n1Cc1cccc(C)c1,-25.6,63.6*,8.3,6.9,5.5,-0.2
O=C(NCC1CCCO1)NC12CC3CC(CC(C3)C1)C2 (configuration not stated),13.7,9.1,0.2,2.1,9.6,0.8
CNc1cc(CSC)nc(SCc2ccc(Cl)cc2Cl)n1,0.3,85.1*,2.2,1.3,11.0,-1.6
Cc1ccccc1OCC(=O)N1N=C(C(F)(F)F)CC1(O)C(C)(C)C (configuration not stated),4.6,40.1,-3.4,1.7,3.3,9.2*
Cc1ccc(-c2cc(C(F)F)n3ncc(C(=O)Nc4c(C)nn(Cc5ccccc5Cl)c4C)c3n2)cc1,24.2,75.5*,-4.4,3.4,-2.7,6.0
O=C(NCCC1=CCCCC1)c1ccc(Br)o1,-4.2,-5.7,-0.3,0.4,-3.9,0.1
CCCC(O)(CCC)C(=O)NN(C(=O)CCl)c1ccccc1,0.6,-8.3,1.4,3.8,-7.5,3.5
CC(C)CCn1c(N)c(S(=O)(=O)c2cccs2)c2nc3ccccc3nc21,32.3,-4.3,-5.6,0.9,15.3,3.7
CCCCOc1ccc(C(=O)N/C(=C\c2cccc([N+](=O)[O-])c2)C(=O)OC(C)C)cc1,-15.2,9.8,4.8,2.3,-9.3,8.8*
NC(N)=N/N=C/c1ccc(OCc2ccccc2)cc1,-23.3,19.4,12.3,9.0,-5.7,-0.7
Cc1ccc2c(c1)-c1cc(C)nn1C(c1sccc1C)N2 (configuration not stated),1.4,-8.2,11.8,12.4,4.7,10.3*
COc1ccccc1-n1c(=O)c(C#N)c(-c2ccc([N+](=O)[O-])cc2)c2cc(C(=O)c3ccccc3O)cnc21,73.1*,x,x,x,49.5*,x
